In ChEMBL document CHEMBL3853286, “Screening and Biological Effects of Marine Pyrroloiminoquinone Alkaloids: Potential Inhibitors of the HIF-1α/p300 Interaction” (J Nat Prod, 2016):
Active and inactive are the calls of the source. No cut-off for these calls is given here.

Legend:
[1] = Cytotoxicity against human COLO205 cells measured after 48 hrs under hypoxic condition by CCK8 assay; format: functional, cell-based; conditions: COLO 205, 48 h
Outline: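 COLO 205 cells in RPMI-1640 with 10% FBS, seeded 15 000 cells/well. After 24 h, treated with fresh medium holding compound (0.001−10 μM), tirapazamine positive control or DMSO (0.5%, v/v). Incubated 48 h at 0.5% O2, then CCK-8 added for 2 h at 37 °C and absorbance read at 450 nm. Viability normalized to DMSO controls. Quadruplicate wells, triplicate experiments.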

[2] = Cytotoxicity against human HCT116 cells measured after 18 hrs under hypoxic condition by CCK8 assay; format: functional, cell-based; conditions: HCT-116, 18 h
Outline: (§1)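 HCT 116 cells in McCoy's 5A with 10% FBS, seeded 10 000 cells/well. After 24 h, treated with compound (0.05−50 μM), tirapazamine positive control or DMSO (0.5%, v/v). Incubated 18 h or 48 h at 0.5% O2, then CCK-8 for 2 h at 37 °C with absorbance at 450 nm. Percent viability relative to DMSO controls. Quadruplicate wells, triplicate experiments.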

[3] = Cytotoxicity against human HCT116 cells measured after 48 hrs under hypoxic condition by CCK8 assay; format: functional, cell-based; conditions: HCT-116, 48 h; outline: as §1
[4] = molecular target: T1, Hypoxia-inducible factor 1-alpha (Homo sapiens, UniProt Q16665); assay: Inhibition of hypoxia-induced HIF1alpha transcriptional activity in human HCT116 cells at 0.25 to 0.5 uM measured after 18 hrs by hypoxia response element-driven dual luciferase reporter gene assay relative to hypoxia control; format: cell-based; conditions: HCT-116
Outline: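 HCT 116 cells seeded 50 000/well and cotransfected with 100 ng pGL4.42 (4×HRE-firefly luciferase) and 10 ng pRL-TK Renilla using Lipofectamine 2000. After 24 h, cells treated in medium with 0.1% FBS, compound 0.01–10 μM. Incubated 18 h at 0.5% O2 or normoxia. HRE:TK signal divided by the mean of the DMSO hypoxic controls gives fold-induction. Quadruplicate wells, triplicate experiments.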
Target sequence in this assay (Q16665 whole entry, looked up): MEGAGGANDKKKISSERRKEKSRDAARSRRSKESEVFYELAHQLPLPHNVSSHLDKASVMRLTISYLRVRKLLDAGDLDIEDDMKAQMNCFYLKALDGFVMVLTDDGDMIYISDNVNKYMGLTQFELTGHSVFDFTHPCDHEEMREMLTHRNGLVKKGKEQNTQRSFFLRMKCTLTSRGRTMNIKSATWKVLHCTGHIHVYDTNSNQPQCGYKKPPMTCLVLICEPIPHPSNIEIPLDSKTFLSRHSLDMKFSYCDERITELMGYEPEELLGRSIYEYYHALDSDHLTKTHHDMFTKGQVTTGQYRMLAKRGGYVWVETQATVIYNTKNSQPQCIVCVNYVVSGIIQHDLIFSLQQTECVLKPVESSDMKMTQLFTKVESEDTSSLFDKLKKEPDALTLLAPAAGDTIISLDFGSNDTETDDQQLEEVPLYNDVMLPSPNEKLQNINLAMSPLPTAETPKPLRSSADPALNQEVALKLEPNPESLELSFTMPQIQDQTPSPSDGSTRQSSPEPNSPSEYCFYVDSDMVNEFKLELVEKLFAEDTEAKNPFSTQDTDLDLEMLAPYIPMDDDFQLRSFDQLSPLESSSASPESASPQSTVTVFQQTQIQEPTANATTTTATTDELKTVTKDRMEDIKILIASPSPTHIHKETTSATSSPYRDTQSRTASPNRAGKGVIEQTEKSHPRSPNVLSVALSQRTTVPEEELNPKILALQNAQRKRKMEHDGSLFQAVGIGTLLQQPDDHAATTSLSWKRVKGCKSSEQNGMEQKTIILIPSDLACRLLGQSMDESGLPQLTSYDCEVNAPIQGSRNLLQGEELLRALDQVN

[5] = molecular target: T1, Hypoxia-inducible factor 1-alpha; assay: Inhibition of HIF-1alpha in human LNCAP cells assessed as decrease in VEGF secretion at 0.5 uM measured after 18 hrs under hypoxic conditions by ELISA; format: cell-based
Outline: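 LNCaP cells seeded 15 000/well in 96-well plates and incubated overnight at 37 °C. Medium then replaced with medium containing 0.1% charcoal-stripped FBS plus compound at 0.25, 0.5 or 1 μM, or DMSO control. Incubated 18 h at 1% O2. Supernatant diluted 2-fold and VEGF quantified by Quantikine ELISA. Values normalised per cell using CCK-8 viability. Triplicate experiments; exact Wilcoxon test with Hochberg correction.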
Target sequence in this assay (Q16665 whole entry, looked up): as above

[6] = molecular target: T1, Hypoxia-inducible factor 1-alpha; assay: Displacement of GST-tagged p300-CH1 domain (323 to 423 residues) from synthetic biotinylated HIF-1alpha C-TAD domain (786 to 826 residues) (unknown origin) measured after overnight incubation by fluorescence analysis
Outline: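 Cell-free protein–protein displacement assay. The p300 CH1 domain is displaced from the HIF-1α C-TAD, which is immobilized on streptavidin-coated plates. IC50 values derived.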
Target sequence in this assay (Q16665 whole entry): as the sequence (Q16665 whole entry, looked up) above

[7] = molecular target: T1, Hypoxia-inducible factor 1-alpha; assay: Inhibition of hypoxia-induced HIF1alpha transcriptional activity in human LNCAP cells at 0.25 to 0.5 uM measured after 18 hrs by hypoxia response element-driven dual luciferase reporter gene assay relative to hypoxia control; format: cell-based
Target sequence in this assay (Q16665 whole entry, looked up): as above

[8] = molecular target: T1, Hypoxia-inducible factor 1-alpha; assay: Inhibition of HIF-1alpha in human PC3 cells assessed as decrease in VEGF mRNA expression level; format: cell-based; conditions: PC-3
Target sequence in this assay (Q16665 whole entry, looked up): as above

[9] = molecular target: T1, Hypoxia-inducible factor 1-alpha; assay: Inhibition of HIF-1alpha in human PC3 cells assessed as decrease in LDHA mRNA expression level; format: cell-based; conditions: PC-3
Target sequence in this assay (Q16665 whole entry, looked up): as above

[10] = molecular target: T1, Hypoxia-inducible factor 1-alpha; assay: Inhibition of HIF-1alpha in human PC3 cells assessed as decrease in ENO1 mRNA expression level; format: cell-based; conditions: PC-3
Target sequence in this assay (Q16665 whole entry, looked up): as above

[11] = Cytotoxicity against human LNCAP cells measured after 18 hrs under hypoxic condition by CCK8 assay; format: functional, cell-based
Outline: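 LNCaP cells in phenol-free RPMI-1640 with 10% FBS, seeded 15 000 cells/well. After 24 h, exposed to compound (0.1−10 μM), tirapazamine or DMSO (0.5%, v/v) for 18 h at 1% O2. CCK-8 absorbance read at 450 nm after 2 h at 37 °C and normalized to DMSO controls to give percent viability. Quadruplicate wells, triplicate experiments.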

[12] = molecular target: T1, Hypoxia-inducible factor 1-alpha; assay: Inhibition of hypoxia-induced HIF1alpha transcriptional activity in human HCT116 cells assessed as compound concentration causing inhibition of transcriptional activity measured after 18 hrs by hypoxia response element-driven dual luciferase reporter gene assay relative to hypoxia control; format: cell-based; conditions: HCT-116
Outline: (§2)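 HCT 116 cells seeded 50 000/well and cotransfected (Lipofectamine 2000) with 100 ng pGL4.42 HRE-firefly luciferase and 10 ng pRL-TK Renilla. After 24 h, treated in 0.1% FBS medium with compound (0.01−10 μM), chetomin (0.5 μM) or tirapazamine (25 μM). Incubated 18 h at 0.5% O2 or normoxia. HRE:TK ratio normalized to hypoxic DMSO control. Wilcoxon test with Hochberg correction.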

[13] = molecular target: T1, Hypoxia-inducible factor 1-alpha; assay: Inhibition of hypoxia-induced HIF1alpha transcriptional activity in human HCT116 cells at 0.1 to 10 uM measured after 18 hrs by hypoxia response element-driven dual luciferase reporter gene assay relative to hypoxia control; format: cell-based; conditions: HCT-116; outline: as §2
[14] = molecular target: T1, Hypoxia-inducible factor 1-alpha; assay: Inhibition of hypoxia-induced HIF1alpha transcriptional activity in human LNCAP cells at 0.1 to 10 uM measured after 18 hrs by hypoxia response element-driven dual luciferase reporter gene assay relative to hypoxia control; format: cell-based
Outline: (§3)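 LNCaP cells seeded 15 000/well and cotransfected (Lipofectamine 3000) with 10 ng pGL4.42 HRE-luciferase and 1 ng pRL-TK. After 24 h, treated in phenol-free RPMI-1640 with 0.1% charcoal-stripped FBS containing compound (0.1, 1, 10 μM). Incubated 18 h at 1% O2. Dual-luciferase HRE:TK ratio normalized to hypoxic DMSO control. Quadruplicate wells, triplicate experiments, Wilcoxon test with Hochberg correction.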

[15] = molecular target: T1, Hypoxia-inducible factor 1-alpha; assay: Inhibition of HIF1alpha in human LNCAP cells assessed as hypoxia-induced VEGF secretion at 0.5 uM measured after 18 hrs under hypoxic conditions by ELISA
[16] = molecular target: T1, Hypoxia-inducible factor 1-alpha; assay: Inhibition of hypoxia-induced HIF1alpha transcriptional activity in human LNCAP cells assessed as compound concentration causing inhibition of transcriptional activity measured after 18 hrs by hypoxia response element-driven dual luciferase reporter gene assay relative to hypoxia control; format: cell-based; outline: as §3
[17] = molecular target: T1, Hypoxia-inducible factor 1-alpha; assay: Inhibition of HIF1alpha in human LNCAP cells assessed as hypoxia-induced VEGF secretion at 0.25 to 1 uM measured after […] under hypoxic conditions by ELISA; format: cell-based

SMILES	IC50 [1] [µM]	IC50 [2] [µM]	IC50 [3] [µM]	inhibition [4]	inhibition [5]	IC50 [6] [µM]	inhibition [7]	inhibition [8]	inhibition [9]	inhibition [10]	IC50 [11] [µM]	Concentration causing inhibition [12] [µM]	inhibition (qualitative active call) [13]	inhibition outcome (active/inactive) [14]	inhibition [15]	Concentration causing inhibition [16] [µM]	inhibition [17]
Nc1n[n+]([O-])c2ccccc2[n+]1[O-] [TIRAPAZAMINE]	47.7	72.7	11.9	–	–	–	–	–	–	–	–	–	–	–	–	–	–
CN1C(=O)[C@@]2(CO)SS[C@@]1(Cc1cn([C@]34C[C@@]56SS[C@](CO)(C(=O)N5[C@H]3Nc3ccccc34)N(C)C6=O)c3ccccc13)C(=O)N2C	–	–	–	Active	Active	1.9	Active	–	–	–	–	–	–	–	–	–	–
CN1C(=O)[C@]23CC4=CC=C[C@H](O)[C@H]4N2C(=O)[C@@]1(CO)SS3	–	–	–	–	–	–	–	Active	Active	Active	–	–	–	–	–	–	–
O=C1C=C(SSC2=CC(=O)C(Br)=C[C@]23CCNC2=C3C3=NCCc4c[nH]c(c43)C2=O)[C@]2(C=C1Br)CCNC1=C2C2=NCCc3c[nH]c(c32)C1=O	> 10	> 10	–	–	–	> 100	–	–	–	–	> 10	0.1	Active	–	–	–	–
Cn1c(C[C@H](N)C(=O)O)cnc1S[C@H]1[C@H]2C(=O)C=C3S[C@H]4C[C@]31C1=C(N4)C(=O)c3[nH]cc4c3C1=[N+]2CC4	> 10	> 10	> 50	–	–	2.2	–	–	–	–	> 10	0.5	Active	Active	Active	0.1	–
O=C1C(NC2Cc3cc(Br)c(O)cc3S2)=CC2=NCCc3c[nH]c1c32 (centres undefined) [MAKALUVAMINE F]	> 10	7.2	–	–	–	8.3	–	–	–	–	> 10	0.25	Active	Active	–	0.1	–
O=C1C=C2S[C@H]3C[C@]2(C=C1Br)C1=C(N3)C(=O)c2[nH]cc3c2C1=NCC3 [(+)-DISCORHABDIN B]	1.8	3.1	–	–	–	3.7	–	–	–	–	7	0.1	Active	Active	–	1	–
O=C1C=C(S[C@H]2[C@H]3C(=O)C=C4S[C@H]5C[C@]42C2=C(N5)C(=O)c4[nH]cc5c4C2=[N+]3CC5)[C@]2(C=C1Br)CCNC1=C2C2=NCCc3c[nH]c(c32)C1=O	> 10	> 10	26.8	–	–	2.4	–	–	–	–	> 10	0.1	Active	Active	–	1	–
O=C1C2=C3C4=[N+](CCc5c[nH]c1c54)[C@@H]1C(=O)C=C4S[C@@H](C[C@@]43[C@H]1O)N2	7.6	6.2	> 50	–	–	0.73	–	–	–	–	8.3	0.1	Active	Active	–	1	Active
O=C1C2=C(C3=NCCc4c[nH]c1c43)[C@]1(C=C(Br)[C@H](O)C(Br)=C1)CCN2	5.1	8.6	–	–	–	35.2	–	–	–	–	> 10	10	Active	Active	–	1	–
